Results gathered from unrelated publications.
Each line is one published result; the experiments were not run side by side. pEC50, pIC50: −log10 of the molar value. ≈ marks a conversion by molar mass, not a printed value.

Structure (SMILES) | organism | assay | system | setting | measurement | result
O=C(N/N=C/c1ccc(O)c(O)c1)c1cc2ccccc2cc1O | Murine coronavirus | viral replication | – | – | pIC50 | 5.22
O=c1c2ccccc2nc(/C=C/c2ccc(F)cc2)n1-c1cccc(O)c1 | Enterococcus faecium | microbial growth, broth dilution | NCTC7171 | – | MIC | 128 µg/mL (≈ 357 µM)
O=c1cccc(C2CCCCC2)n1O | Candida albicans | microbial growth | ATCC90028 | – | MIC80 | 1.9 µM (≈ 0.367 µg/mL)
O=c1c2ccccc2nc(/C=C/c2ccc(F)cc2)n1-c1cccc([N+](=O)[O-])c1 | Enterococcus faecium | microbial growth, broth dilution | NCTC7171 | – | MIC | > 128 µg/mL
CCCCCOc1ccc(-c2cc(-c3ccc(C(=O)N[C@H]4C[C@@H](O)[C@@H](O)NC(=O)[C@@H]5[C@@H](O)[C@@H](C)CN5C(=O)[C@H]([C@H](O)CC(N)=O)NC(=O)[C@H]([C@H](O)[C@@H](O)c5ccc(O)c(OS(=O)(=O)O)c5)NC(=O)[C@@H]5C[C@@H](O)CN5C(=O)[C@H]([C@@H](C)O)NC4=O)cc3)no2)cc1 | Candida albicans | biofilm formation | – | 16 µg/mL | inhibition | 47%
COc1ccc(Cc2cc(C)cc(=O)n2O)cc1 | Candida albicans | microbial growth | ATCC90028 | – | MIC80 | 2.3 µM (≈ 0.564 µg/mL)
c1ccc2c(c1)CCc1ccccc1C2OCCN1CCNCC1 | Trypanosoma brucei | parasite growth | – | – | pEC50 | 5.03
Cc1ccc(/C=C/c2nc3ccccc3c(=O)n2-c2cccc(O)c2)cc1 | Enterococcus faecium | microbial growth, broth dilution | NCTC7171 | – | MIC | > 128 µg/mL
COC(=O)c1cc(-c2cccc(NC(=O)Nc3cccc(Br)c3)c2)on1 | Mycobacteroides chelonae | microbial growth, broth dilution | ATCC35752 | 48 h | MIC | > 64 µg/mL
O=c1c2ccccc2nc(/C=C/c2ccccc2F)n1-c1cccc(O)c1 | Enterococcus faecium | microbial growth, broth dilution | NCTC7171 | – | MIC | 32 µg/mL (≈ 89.3 µM)
COC(=O)c1cc(-c2cccc(NC(=O)Nc3ccc(F)c(F)c3)c2)on1 | Mycobacteroides chelonae | microbial growth, broth dilution | ATCC35752 | 48 h | MIC | > 64 µg/mL
COc1cccc(Cc2cc(C)cc(=O)n2O)c1 | Candida albicans | microbial growth | ATCC90028 | – | MIC80 | 2.3 µM (≈ 0.564 µg/mL)
COC(=O)c1cc(-c2cccc(NC(=S)Nc3ccccc3)c2)on1 | Mycobacteroides chelonae | microbial growth, broth dilution | ATCC35752 | 48 h | MIC | > 64 µg/mL
Cl.O[C@]12C=C(c3nccc4c3[nH]c3ccccc34)[C@@H]3CCN(CCCC/C=C\CC1)C[C@@]31C[C@@H]3/C=C\CCCCN3[C@H]12 | Mycobacterium intracellulare | microbial growth, resazurin | ATCC23068 | – | IC50 | 0.12 µg/mL
COC(=O)c1cc(-c2cccc(NC(=S)Nc3ccc(C#N)cc3)c2)on1 | Mycobacteroides chelonae | microbial growth, broth dilution | ATCC35752 | 48 h | MIC | 64 µg/mL (≈ 169 µM)
N#Cc1ccc(/C=C/c2nc3ccccc3c(=O)n2-c2cccc([N+](=O)[O-])c2)cc1 | Enterococcus faecium | microbial growth, broth dilution | NCTC7171 | – | MIC | > 128 µg/mL
COC(=O)c1cc(-c2cccc(NC(=O)Nc3ccc(Cl)cc3Cl)c2)on1 | Mycobacteroides chelonae | microbial growth, broth dilution | ATCC35752 | 48 h | MIC | > 64 µg/mL
Nc1ccc(/C=C/c2nc3ccccc3c(=O)n2-c2cccc(O)c2)cc1 | Enterococcus faecium | microbial growth, broth dilution | NCTC7171 | – | MIC | > 128 µg/mL
COC(=O)c1cc(-c2cccc(NC(=O)Nc3ccc(C)c(Cl)c3)c2)on1 | Mycobacteroides chelonae | microbial growth, broth dilution | ATCC35752 | 48 h | MIC | > 64 µg/mL
O=C(Nc1cccc(Cl)c1)Nc1ncc(CCNc2ncnc3ccsc23)s1 | Plasmodium berghei | parasite growth, luciferase | human | liver stage | pIC50 | 5.38
